Test results: PMC7744370 (European journal of medicinal chemistry, 2020)

Legend:
dopamine transporter = dopamine transporter (Homo sapiens, UniProt Q01959); assay: NIMH PDSP binding assay at dopamine transporter
[1] = system: MDA-MB-231 triple-negative breast cancer cells; assay: MTT cytotoxicity assay on MDA-MB-231 cells; type: cell-based, human
Procedure, shortened: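 MDA-MB-231 cells were kept in DMEM with 10% heat-inactivated FBS and antibiotic-antimycotic at 37 °C, 5% CO2, and tested for mycoplasma. Cells were seeded at 8000/well, grown 24 h, then screened at 20 μM. Dose series of 0–25 μM were given in 2% FBS DMEM with 0.1% final DMSO for 48 h. MTT (0.5 mg/mL) was added for 2 h at 37 °C, formazan dissolved in DMSO and read at 570 nm. IC50 was fitted from three independent experiments.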

caspase-3 = assay: Caspase-3 cleavage; type: cell-based, human; settings: MDA-MB-231
Procedure, shortened: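 MDA-MB-231 cells, grown in DMEM with 10% heat-inactivated FBS at 37 °C and 5% CO2, were exposed to test compound for 48 h and lysed on ice in RIPA buffer with protease/phosphatase inhibitors. Equal protein was run on SDS-PAGE and blotted to PVDF. Blots were probed for cleaved caspase-3 and total caspase-3 (1:1000), with β-tubulin (1:2000) as loading control. Detection used goat anti-rabbit HRP secondary and chemiluminescence; bands were quantified by densitometry.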

MDA-MB-231 cells [2] = assay: Induction of apoptosis in MDA-MB-231 cells; type: cell-based, human; settings: 1 μM, 48 hours
MDA-MB-231 cells [3] = assay: Cell cycle analysis in MDA-MB-231 cells; type: cell-based, human
FGFR1 = assay: pFGFR1 immunoblot in MDA-MB-231 cells with and without bFGF; type: cell-based, human; settings: 3 μM and 6 μM, in the presence of bFGF, 48 hours
Procedure, shortened: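 Phospho-FGFR1 (1:1000) western blot used MDA-MB-231 lysates after 48 h exposure to test compound, with or without the natural ligand bFGF. Lysis was on ice in RIPA buffer with protease/phosphatase inhibitors, followed by SDS-PAGE of equal protein and transfer to PVDF. β-tubulin (1:2000) served as loading control. Detection used HRP anti-rabbit secondary and chemiluminescence, then band densitometry; n = 3.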

[4] = Liver microsomal stability; type: in vitro ADME; settings: rat liver microsomes, up to 60 minutes, compared with PFL
Procedure, shortened: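 Pooled male Sprague-Dawley rat liver microsomes were diluted to a 6.2% mixture in warm potassium-phosphate buffer. Test compound, diluted to 5 μM from a DMSO stock, was mixed with NADPH regenerating solution and prewarmed to 37 °C. Microsomes were then added and incubated 1 h at 37 °C with shaking. Aliquots at 0, 5, 15, 30 and 60 min were quenched in ice-cold acetonitrile, centrifuged at 4 °C and analysed by LC-MS/MS. Percent remaining was calculated from peak-area ratios versus T=0. Results are mean ± SEM, three experiments in triplicate.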

[5] = In vivo BBB permeability, plasma and brain distribution by LC-MS/MS; parameters: species or system C57 mice
Procedure, shortened: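 Male and female C57 mice, 8 weeks old and about 20 g, received a single i.p. 10 mg/kg dose of test compound in 2.5% ethanol, 2.5% DMSO, 5% Tween 80, 25% PEG 400 and 65% PBS. Blood was drawn under anaesthesia at 0, 0.5, 1, 6, 24 and 48 h. Brains were taken after cardiac perfusion and homogenised in PBS (1:3 w/v). Samples were acetonitrile-precipitated with internal standard and quantified by positive-ESI MRM LC-MS/MS against blank-matrix calibration curves. Results are mean ± SEM of 2–4 experiments.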

serotonin receptors = assay: Primary binding assay at serotonin receptors; settings: 10 μM
Procedure, shortened: (§1)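 […] primary binding screen across a panel of brain-expressed CNS receptors, including GPCRs, with test compound at 10 μM. The read-out is % inhibition of binding at each receptor, reported as mean ± SEM of four independent experiments. Receptors are grouped by >50% and >90% inhibition.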

[6] = system: dopamine receptors (subtypes D1-D5); assay: Primary binding assay at dopamine receptors; settings: 10 μM
Procedure, shortened: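 Primary binding screen across a CNS GPCR panel, run through the NIMH screening programme at UNC Chapel Hill. Test compound at 10 μM; read-out is % inhibition as mean ± SEM of four independent experiments. Ki was not evaluated for receptors with under 50% activity.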

[7] = system: GPCRs expressed in the brain; assay: Primary binding assay at selected CNS receptors; settings: 10 μM
Procedure, shortened: as §1

dopamine transporter, sequence (Q01959 whole entry): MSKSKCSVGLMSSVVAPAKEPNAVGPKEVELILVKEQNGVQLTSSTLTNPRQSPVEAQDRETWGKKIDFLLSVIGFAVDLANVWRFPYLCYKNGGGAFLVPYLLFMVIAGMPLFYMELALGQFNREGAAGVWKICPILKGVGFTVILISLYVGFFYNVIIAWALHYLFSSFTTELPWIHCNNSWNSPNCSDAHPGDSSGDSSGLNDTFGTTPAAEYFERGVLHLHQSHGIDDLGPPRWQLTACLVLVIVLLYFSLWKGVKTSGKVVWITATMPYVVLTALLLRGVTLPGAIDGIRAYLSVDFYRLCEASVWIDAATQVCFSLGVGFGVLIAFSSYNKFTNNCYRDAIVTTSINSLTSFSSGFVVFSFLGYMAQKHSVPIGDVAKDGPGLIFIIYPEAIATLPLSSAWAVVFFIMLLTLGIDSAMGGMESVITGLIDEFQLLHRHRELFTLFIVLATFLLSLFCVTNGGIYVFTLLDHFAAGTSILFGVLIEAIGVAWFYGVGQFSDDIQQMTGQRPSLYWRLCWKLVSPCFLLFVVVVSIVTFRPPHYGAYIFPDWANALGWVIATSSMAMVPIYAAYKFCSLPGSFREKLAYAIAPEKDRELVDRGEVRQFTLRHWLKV

SMILES: CC(=O)Nc1cc(NC(=O)NCCCCC(c2ccc(F)cc2)c2ccc(F)cc2)ccc1Cl [4o, N-(5-(3-(5,5-bis(4-fluorophenyl)pentyl)ureido)-2-chlorophenyl)acetamide]
- decrease in affinity to DAT compared to 4l (dopamine transporter): 100 fold

SMILES: O=C(NCCCCC(c1ccc([N+](=O)[O-])cc1)c1ccc([N+](=O)[O-])cc1)Nc1ccc(Cl)c(C(F)(F)F)c1 [8g, 1-(5,5-bis(4-nitrophenyl)pentyl)-3-(4-chloro-3-(trifluoromethyl)phenyl)urea]
- optimization of cytotoxicity relative to hit molecule 4a [1]: 6 fold

SMILES: O=C(NCCCCC(c1ccc(F)cc1)c1ccc(F)cc1)Nc1ccc([N+](=O)[O-])c(C(F)(F)F)c1 [4q, 1-(5,5-bis(4-fluorophenyl)pentyl)-3-(4-nitro-3-(trifluoromethyl)phenyl)urea]
- caspase-3 cleavage and activation (caspase-3): capable of caspase-3 cleavage and activation
- induction of apoptosis (MDA-MB-231 cells [2]): significant induction of apoptosis
- effect on cell cycle (MDA-MB-231 cells [3]): did not affect the cell cycle
- phosphorylation of FGFR1 (FGFR1): completely abrogated phosphorylation of FGFR1
- metabolic stability in liver microsomes [4]: preferred metabolic stability over PFL

SMILES: O=C(NCCCCC(c1ccc(F)cc1)c1ccc(F)cc1)Nc1ccc(Cl)cc1 [4a, 1-(5,5-bis(4-fluorophenyl)pentyl)-3-(4-chlorophenyl)urea]
- Tmax ([5]; both, C57, mouse, in vivo, ip, 10 mg/kg): 1 h
- ability to cross the BBB in vivo ([5]; mice, 10 mg/kg i.p.): retained activity to cross the BBB
- peak concentration ([5]; mice, 10 mg/kg single i.p., plasma and brain (Fig. 3)): approximately 1000 nM
- activity at serotonin receptors (serotonin receptors): no activity at serotonin receptors, except for 5HT-2C
- interaction with dopamine receptors (subtypes D1-D5) [6]: no significant interaction

SMILES: O=C(Nc1ccc(Cl)c(C(F)(F)F)c1)N1CCC(CC(c2ccc(F)cc2)c2ccc(F)cc2)CC1 [19b, 4-(2,2-bis(4-fluorophenyl)ethyl)-N-(4-chloro-3-(trifluoromethyl)phenyl) piperidine-1 carboxamide]
- DAT inhibitory activity (in words) (dopamine transporter): abolished DAT activity

SMILES: OC1(c2ccc(Cl)c(C(F)(F)F)c2)CCN(CCCC(c2ccc(F)cc2)c2ccc(F)cc2)CC1 [PFL, penfluridol]
- number of receptors (GPCRs) inhibited at the level above 50% [7]: 28

SMILES: CN(CCCCC(c1ccc(F)cc1)c1ccc(F)cc1)C(=O)N(C)c1ccc(Cl)c(C(F)(F)F)c1 [compound 15, 1-(5,5-bis(4-fluorophenyl)pentyl)-3-(4-chloro-3-(trifluoromethyl)phenyl)-1,3-dimethylurea]
- DAT inhibitory activity (in words) (dopamine transporter): inactive as a DAT inhibitor

SMILES: O=C(NCCCCC(c1ccc(F)cc1)c1ccc(F)cc1)Nc1ccc(Cl)c(C(F)(F)F)c1 [4l, 1-(5,5-bis(4-fluorophenyl)pentyl)-3-(4-chloro-3-(trifluoromethyl)phenyl)urea]
- metabolic stability in liver microsomes [4]: preferred metabolic stability over PFL
